Experimental data as given in article PMC12823633 (Cancer Chemotherapy and Pharmacology, 2026).

Key:
[1] = Adverse events, DDI evaluation period; format: in vivo, human (patients with solid tumors)
CYP3A4 = settings: human, plasma, oral, 2.5 mg
CYP2C8 [2] = molecular target: T1, CYP2C8 (Homo sapiens, UniProt P10632); experiment: Clinical DDI: pioglitazone plasma PK with and without TAS-115; settings: oral, 15 mg
T1 sequence (P10632 1-490): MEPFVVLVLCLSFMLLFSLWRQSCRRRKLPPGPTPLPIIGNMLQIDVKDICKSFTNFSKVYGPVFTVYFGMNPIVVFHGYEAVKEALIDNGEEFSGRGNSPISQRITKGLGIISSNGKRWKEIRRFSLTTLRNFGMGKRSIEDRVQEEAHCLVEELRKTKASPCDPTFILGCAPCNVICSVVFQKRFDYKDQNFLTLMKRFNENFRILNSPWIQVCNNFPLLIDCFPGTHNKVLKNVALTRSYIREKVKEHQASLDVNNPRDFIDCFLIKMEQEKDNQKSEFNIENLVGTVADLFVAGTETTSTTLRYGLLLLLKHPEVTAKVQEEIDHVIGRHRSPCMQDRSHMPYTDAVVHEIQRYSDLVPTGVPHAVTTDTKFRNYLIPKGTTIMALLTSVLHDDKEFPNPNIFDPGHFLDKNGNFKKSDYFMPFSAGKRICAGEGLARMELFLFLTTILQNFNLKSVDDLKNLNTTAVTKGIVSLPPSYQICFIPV

[3] = TAS-115 trough plasma concentrations; format: in vivo, human (patients with solid tumors)
[4] = Adverse events, continuous administration period; format: in vivo, human (patients with solid tumors)
solid tumors = experiment: Anti-tumor efficacy, continuous administration period; format: in vivo, human (patients with solid tumors)
Method in brief: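 Open-label single-arm multicenter study in Japan. Test compound 250 mg given orally, fasted, on 5 consecutive days from Day 1 of repeated 21-day cycles (2 days off), until discontinuation. Investigator-assessed per RECIST 1.1. ORR is the % with best response CR/PR; DCR is the % with CR/PR/SD. OS in osteosarcoma runs from enrollment to death from any cause, censored at the last recorded follow-up or observation.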

CYP2B6 = settings: read-out: IC50, reversible inhibition; ref unpublished inhouse data; cited from earlier work
CYP2C8 [5] = settings: read-out: IC50, reversible inhibition; ref unpublished inhouse data; cited from earlier work
CYP2C9 = settings: read-out: IC50, reversible inhibition; ref unpublished inhouse data; cited from earlier work
CYP2C19 = settings: read-out: IC50, reversible inhibition; ref unpublished inhouse data; cited from earlier work
CYP3A = settings: time-dependent inhibition; ref unpublished inhouse data; cited from earlier work
[6] = After Administration of TAS-115, DDI period (N=18)
[7] = Before Administration of TAS-115 (N=18)
[8] = Entire DDI Evaluation Period (N=18)
[9] = Continuous Administration Period (N=18)
[10] = continuous administration period
[11] = All patients (N=16), efficacy-evaluable

Cc1ncc2n1-c1ccc(Cl)cc1C(c1ccccc1F)=NC2 [Midazolam, midazolam, reference compound]
Any >=Grade 3 TRAEs Related to Midazolam [1, 6]: 0 (0.0) N (%) | Any TRAEs Related to Midazolam [1, 6]: 0 (0.0) N (%) | Any >=Grade 3 TRAEs Related to Midazolam [1, 7]: 0 (0.0) N (%) | Any TRAEs Related to Midazolam [1, 7]: 0 (0.0) N (%) | Any >=Grade 3 TRAEs Related to Midazolam [1, 8]: 0 (0.0) N (%) | Any TRAEs Related to Midazolam [1, 8]: 0 (0.0) N (%) | AUC(0-inf) (CYP3A4): 56.8 ng·h/mL | AUC(0-t) (CYP3A4): 55.5 ng·h/mL | Cmax (CYP3A4): 21.9 ng/mL

CCc1ccc(CCOc2ccc(CC3SC(=O)NC3=O)cc2)nc1 (stereo not drawn) [Pioglitazone, pioglitazone, reference compound]
Any >=Grade 3 TRAEs Related to Pioglitazone [1, 6]: 0 (0.0) N (%) | Any TRAEs Related to Pioglitazone [1, 6]: 0 (0.0) N (%) | Any >=Grade 3 TRAEs Related to Pioglitazone [1, 7]: 0 (0.0) N (%) | Any TRAEs Related to Pioglitazone [1, 7]: 1 (5.6) N (%) | TRAE (Grade 1 diarrhoea) related to pioglitazone ([1]; DDI evaluation period, pioglitazone administered before TAS-115): one patient | Any >=Grade 3 TRAEs Related to Pioglitazone [1, 8]: 0 (0.0) N (%) | Any TRAEs Related to Pioglitazone [1, 8]: 1 (5.6) N (%) | AUC(0-inf) (CYP2C8 [2]): 7710 ng·h/mL | AUC(0-t) (CYP2C8 [2]): 6340 ng·h/mL | Cmax (CYP2C8 [2]): 635 ng/mL

CNC(=O)c1cc2c(Oc3ccc(NC(=S)NC(=O)Cc4ccccc4)cc3F)ccnc2cc1OC [TAS-115, pamufetinib]
trough plasma concentration, arithmetic mean (standard deviation) ([3]; Day 4, 250 mg once daily oral): 834.5 (318.68) ng/mL | trough plasma concentration, arithmetic mean (standard deviation) ([3]; Day 5, 250 mg once daily oral): 881.6 (378.03) ng/mL | concentration at 24 h ([3]; human, plasma, po, 250 mg): 576 ng/mL | Any >=Grade 3 TEAEs [1, 6]: 2 (11.1) N (%) | Any >=Grade 3 TRAEs [1, 6]: 1 (5.6) N (%) | Any >=Grade 3 TRAEs Related to TAS-115 [1, 6]: 1 (5.6) N (%) | Any SAEs [1, 6]: 0 (0.0) N (%) | Any TEAEs [1, 6]: 15 (83.3) N (%) | Any TEAEs Leading to Death [1, 6]: 0 (0.0) N (%) | Any TEAEs Leading to Discontinuation of Study Medication [1, 6]: 0 (0.0) N (%) | Any TEAEs Leading to Dose Interruption of TAS-115 [1, 6]: 0 (0.0) N (%) | Any TEAEs Leading to Dose Reduction of TAS-115 [1, 6]: 0 (0.0) N (%) | Any TRAEs [1, 6]: 15 (83.3) N (%) | Any TRAEs Leading to Death [1, 6]: 0 (0.0) N (%) | Any TRAEs Leading to Discontinuation of Study Medication [1, 6]: 0 (0.0) N (%) | Any TRAEs Related to TAS-115 [1, 6]: 14 (77.8) N (%) | Any TRAEs Related to TAS-115 Leading to Dose Interruption of TAS-115 [1, 6]: 0 (0.0) N (%) | Any TRAEs Related to TAS-115 Leading to Dose Reduction of TAS-115 [1, 6]: 0 (0.0) N (%) | Any Treatment-Related SAEs [1, 6]: 0 (0.0) N (%) | Grade 3 or higher TRAE (anaemia) attributed to TAS-115 ([1]; DDI evaluation period): one patient | patients reporting TEAEs ([1]; DDI evaluation period): 83.3% | patients with TRAEs ([1]; DDI evaluation period): 83.3% | patients with TRAEs related to TAS-115 ([1]; DDI evaluation period): 14 patients | patients with TEAEs of ≥ Grade 3 ([1]; DDI evaluation period, anemia and lipase increased): 11.1% | Any >=Grade 3 TEAEs [1, 8]: 2 (11.1) N (%) | Any >=Grade 3 TRAEs [1, 8]: 1 (5.6) N (%) | Any >=Grade 3 TRAEs Related to TAS-115 [1, 8]: 1 (5.6) N (%) | Any SAEs [1, 8]: 0 (0.0) N (%) | Any TEAEs [1, 8]: 15 (83.3) N (%) | Any TEAEs Leading to Death [1, 8]: 0 (0.0) N (%) | Any TEAEs Leading to Discontinuation of Study Medication [1, 8]: 0 (0.0) N (%) | Any TEAEs Leading to Dose Interruption of TAS-115 [1, 8]: 0 (0.0) N (%) | Any TEAEs Leading to Dose Reduction of TAS-115 [1, 8]: 0 (0.0) N (%) | Any TRAEs [1, 8]: 15 (83.3) N (%) | Any TRAEs Leading to Death [1, 8]: 0 (0.0) N (%) | Any TRAEs Leading to Discontinuation of Study Medication [1, 8]: 0 (0.0) N (%) | Any TRAEs Related to TAS-115 [1, 8]: 14 (77.8) N (%) | Any TRAEs Related to TAS-115 Leading to Dose Interruption of TAS-115 [1, 8]: 0 (0.0) N (%) | Any TRAEs Related to TAS-115 Leading to Dose Reduction of TAS-115 [1, 8]: 0 (0.0) N (%) | Any Treatment-Related SAEs [1, 8]: 0 (0.0) N (%) | Any >=Grade 3 TEAEs [4, 9]: 8 (44.4) N (%) | Any >=Grade 3 TRAEs Related to TAS-115 [4, 9]: 6 (33.3) N (%) | Any SAEs [4, 9]: 5 (27.8) N (%) | Any TEAEs [4, 9]: 18 (100.0) N (%) | Any TEAEs Leading to Death [4, 9]: 0 (0.0) N (%) | Any TEAEs Leading to Discontinuation of Study Medication [4, 9]: 1 (5.6) N (%) | Any TEAEs Leading to Dose Interruption of TAS-115 [4, 9]: 10 (55.6) N (%) | Any TEAEs Leading to Dose Reduction of TAS-115 [4, 9]: 1 (5.6) N (%) | Any TRAEs Leading to Death [4, 9]: 0 (0.0) N (%) | Any TRAEs Leading to Discontinuation of Study Medication [4, 9]: 1 (5.6) N (%) | Any TRAEs Related to TAS-115 [4, 9]: 17 (94.4) N (%) | Any TRAEs Related to TAS-115 Leading to Dose Interruption of TAS-115 [4, 9]: 9 (50.0) N (%) | Any TRAEs Related to TAS-115 Leading to Dose Reduction of TAS-115 [4, 9]: 1 (5.6) N (%) | Any Treatment-Related SAEs [4, 9]: 2 (11.1) N (%) | Grade 3 rash maculo-papular leading to discontinuation of TAS-115 [4, 10]: One patient | TEAE blood creatine phosphokinase (CK) increased [4, 10]: 27.8% | TRAE of ≥ Grade 3 related to TAS-115: anaemia [4, 10]: 11.1% | TRAE related to TAS-115: alanine aminotransferase increased [4, 10]: 33.3% | TRAE related to TAS-115: anemia [4, 10]: 27.8% | TRAE related to TAS-115: aspartate aminotransferase increased [4, 10]: 55.6% | TRAE related to TAS-115: blood CK increased [4, 10]: 27.8% | TRAE related to TAS-115: platelet count decreased [4, 10]: 22.2% | TRAE related to TAS-115: rash [4, 10]: 22.2% | criteria for severe drug-induced liver injury (Hy’s law) [4, 10]: No criteria for severe drug-induced liver injury (Hy’s law) were met | patients reporting TEAEs [4, 10]: 100% | patients requiring dose interruption by AEs [4, 10]: 55.6% | patients requiring dose reduction due to AEs related to TAS-115 [4, 10]: 5.6% | patients with SAEs [4, 10]: 27.8% | patients with TEAEs of ≥ Grade 3 [4, 10]: 44.4% | patients with TRAEs of ≥ Grade 3 related to TAS-115 [4, 10]: 33.3% | patients with TRAEs related to TAS-115 [4, 10]: 94.4% | deaths ([4]; continuous administration period or within 30 days following discontinuation): No deaths occurred | CR (solid tumors; [11]): 0 (0.0) N (%) | Disease control rate (CR+PR+SD) (solid tumors; [11]): 6 (37.5) N (%) | PD (solid tumors; [11]): 10 (62.5) N (%) | PR (solid tumors; [11]): 1 (6.3) N (%) | Progression-free survival, Censored (solid tumors; [11]): 2 (12.5) N (%) | Progression-free survival, Event (solid tumors; [11]): 14 (87.5) N (%) | Progression-free survival, Median (solid tumors; [11]): 2.1 month | Response rate (CR+PR) (solid tumors; [11]): 1 (6.3) N (%) | CR (solid tumors; Osteosarcoma (N=4)): 0 (0.0) N (%) | Disease control rate (CR+PR+SD) (solid tumors; Osteosarcoma (N=4)): 2 (50.0) N (%) | Overall survival, Censored (solid tumors; Osteosarcoma (N=4)): 1 (25.0) N (%) | Overall survival, Event (solid tumors; Osteosarcoma (N=4)): 3 (75.0) N (%) | Overall survival, Median (solid tumors; Osteosarcoma (N=4)): 13.8 month | PD (solid tumors; Osteosarcoma (N=4)): 2 (50.0) N (%) | PR (solid tumors; Osteosarcoma (N=4)): 1 (25.0) N (%) | Progression-free survival, Censored (solid tumors; Osteosarcoma (N=4)): 0 (0.0) N (%) | Progression-free survival, Event (solid tumors; Osteosarcoma (N=4)): 4 (100.0) N (%) | Progression-free survival, Median (solid tumors; Osteosarcoma (N=4)): 7.0 month | Response rate (CR+PR) (solid tumors; Osteosarcoma (N=4)): 1 (25.0) N (%) | DCR (solid tumors; patients with solid tumors, 16 evaluable): 37.5% | IC50 (CYP2B6): 6.03 µM | IC50 (CYP2C8 [5]): 0.563 µM | IC50 (CYP2C9): 2.03 µM | IC50 (CYP2C19): 4.23 µM | concentration of the inhibitor required to achieve 50% of the maximum inactivation rate (CYP3A): 28.5 µmol/L | maximum inactivation rate constant (CYP3A): 0.0650 min⁻¹
